In ChEMBL document CHEMBL1136923, “Highly potent, orally available anti-inflammatory broad-spectrum chemokine inhibitors” (J Med Chem, 2009) one finds ED50 and inhibition data, which are given here for 18 compounds.

The structures appear in SMILES notation.

Common to all, as to assay type: functional, cell-based
Holding throughout (settings): THP-1

Assay [1] addresses C-C chemokine receptor type 2 (Homo sapiens) (UniProt P41597). Kind of assay: Antagonist activity at CCR2 in human THP1 cells assessed as inhibition of CCL2-induced chemotaxis after 2 hrs by microtiter format trans-well migration assay. Summed up: (§1)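 Microtiter trans-well migration assay in Gey's balanced salt solution with 1 mg/mL endotoxin-free BSA, no fetal calf serum. Migration ran 2 h at 37 °C. Compounds dissolved in DMSO and added to both top and bottom compartments, final DMSO 1%.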

Assay [2] shares this target. Briefly: Antagonist activity at CCR2 in human THP1 cells assessed as inhibition of CCL2-induced chemotaxis at 10 nM after 2 hrs by microtiter format trans-well migration assay. The gist of the method:
as §1

Assay [3] shares this target. Kind of assay: Antagonist activity at CCR2 in human THP1 cells assessed as inhibition of CCL2-induced chemotaxis at 1000 nM after 2 hrs by microtiter format trans-well migration assay. Summed up: as §1
The target is the same in assay [4]. Kind of assay: Antagonist activity at CCR2 in human THP1 cells assessed as inhibition of CCL2-induced chemotaxis at 0.1 nM after 2 hrs by microtiter format trans-well migration assay. Summed up: as §1
The target is the same in assay [5]. Briefly: Antagonist activity at CCR2 in human THP1 cells assessed as inhibition of CCL2-induced chemotaxis at 0.01 nM after 2 hrs by microtiter format trans-well migration assay. The gist of the method:
as §1

Assay [6] has the same target. Briefly: Antagonist activity at CCR2 in human THP1 cells assessed as inhibition of CCL2-induced chemotaxis at 1 nM after 2 hrs by microtiter format trans-well migration assay. Summed up:
as §1

For assay [7] the target is unchanged. Briefly: Antagonist activity at CCR2 in human THP1 cells assessed as inhibition of CCL2-induced chemotaxis at 100 nM after 2 hrs by microtiter format trans-well migration assay. The gist of the method: as §1

A word on the inhibition: it is the drop in the measured response relative to a control, in per cent.

Sequence of C-C chemokine receptor type 2 (Homo sapiens) (P41597 whole entry, looked up): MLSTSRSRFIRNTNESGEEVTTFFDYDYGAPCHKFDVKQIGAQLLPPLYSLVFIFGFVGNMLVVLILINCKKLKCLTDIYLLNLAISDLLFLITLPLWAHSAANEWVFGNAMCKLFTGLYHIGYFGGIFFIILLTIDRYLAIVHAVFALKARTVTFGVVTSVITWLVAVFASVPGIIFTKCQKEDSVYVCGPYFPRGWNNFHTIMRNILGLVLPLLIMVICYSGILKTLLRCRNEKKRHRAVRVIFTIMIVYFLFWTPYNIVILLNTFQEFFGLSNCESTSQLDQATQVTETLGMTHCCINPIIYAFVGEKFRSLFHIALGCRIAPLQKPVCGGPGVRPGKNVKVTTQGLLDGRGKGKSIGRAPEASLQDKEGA

`CCCCCC12CCC(C(=O)N[C@H]3CCCCNC3=O)(CC1)CC2`: the ED50 in assay [1] was found to be 7 nM. On the same count and under the same terms, in the case of `O=C(N[C@H]1CCCCNC1=O)C1CCCCC1` it was 0.5 nM. Same read-out and setting: with `CCCCCCCCC/C=C(\C)C(=O)N[C@H]1CCCCNC1=O` the figure was 10 nM; with `O=C(CC12CC3CC(CC(C3)C1)C2)N[C@H]1CCCCNC1=O`, 0.8 nM.

In the case of `CCCCCCCCCCC(C)(C)C(=O)N[C@@H]1CCCCNC1=O`, the inhibition in assay [2] turned out to be 69%; in assay [3], 98.5%; in assay [4], 20%; in assay [5], 5%; in assay [6], 36%; in assay [7], 101%. Besides, the ED50 in assay [1] was determined as 4.5 nM. As to `O=C1NCCCC[C@H]1NC(=O)C12CC3CC(CC(C3)C1)C2`, the inhibition in assay [2] came out at 98%; in assay [3], 100%; in assay [4], 14%; in assay [5], 26%; in assay [6], 46%; in assay [7], 101%. In addition, the ED50 in assay [1] was found to be 0.44 nM. As for `CC(C)CCC(C)(C)C(=O)N[C@H]1CCCCNC1=O`, the ED50 in assay [1] worked out at 0.08 nM.

With `O=C(N[C@H]1CCCCNC1=O)C1=CCCCC1`, the ED50 in assay [1] was found to be 0.8 nM. Still for that read-out and setting: with `CCCCCCCCCCCC(=O)N[C@H]1CCCCNC1=O` the figure was 15 nM; with `CC(C)=CCC(C)(C)C(=O)N[C@H]1CCCCNC1=O`, 0.2 nM; with `CCCCCCCCCCC(C)C(=O)N[C@H]1CCCCNC1=O` (mixture of isomers; form 1), 3 nM. Same read-out and setting: in the case of `C=CCC(C)(C)C(=O)N[C@H]1CCCCNC1=O` it was 1 nM; in that of `CCC(C)(C)C(=O)N[C@H]1CCCCNC1=O`, 0.07 nM; in that of `CC(CCl)(CCl)C(=O)N[C@H]1CCCCNC1=O`, 9 nM. As to `CCCCCCCCCC(C)(C)CC(=O)N[C@H]1CCCCNC1=O`, in assay [1], the ED50 is 4 nM. On the same count and under the same terms, with `CCCCCC1CCC(C(=O)N[C@H]2CCCCNC2=O)CC1` (stereo not given in full) the figure was 5 nM; with `CCCC(C)(C)C(=O)N[C@H]1CCCCNC1=O`, 0.5 nM; with `CCCCCCCCCCC(C)C(=O)N[C@H]1CCCCNC1=O` (mixture of isomers; form 2), 3 nM.
